Experimental findings from ChEMBL document CHEMBL1125404 (J Med Chem, 1992) are described below.

Series [1] deals with Potassium-transporting ATPase (Oryctolagus cuniculus). Nature of the series: In vitro evaluation for the inhibition of H+/K+ ATPase at pH < 3 in the gastric glands of isolated rabbit stomach.
The target in series [2] is Sodium/potassium-transporting ATPase. Nature of the series: In vitro evaluation for its ability to inhibit the Na+/K+ ATPase at pH 7.4. Format: protein-complex assay, Canis lupus familiaris. In outline:
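Dog kidney (Na+,K+)-ATPase (20 μg) incubated in 50 mmol/L HEPES pH 7.4 containing (mmol/L) 140 NaCl, 10 KCl, 3 ATP-Mg and 0.5 EDTA, with inhibitor at 0–300 μmol/L.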

Series [3] can be described thus: pKa value (pyridine). The series is classed as physicochemical. In outline: (§1)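 Measured spectrophotometrically at ambient temperature (25 °C).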
Series [4] can be described thus: Half life at pH 7.4. Format: ADME. To be noted: buffer.
Series [5] in a line: t1/2 (pH 5). The series is classed as ADME.
Series [6] in a line: t1/2 (pH 3). The series is classed as ADME.
The nature of series [7]: pKa value (imidazole). Format: physicochemical. In outline: as §1
A short description of series [8]: Half life at pH 7.4; Insoluble to measure. Format: ADME. To be noted: buffer.
A short description of series [9]: Half life at pH 3; Insoluble to measure. The series is classed as ADME. As to conditions: buffer.
The nature of series [10]: Half life at pH 5; Insoluble to measure. To be noted: buffer. Format: ADME.

Structures are written as SMILES.

As a reminder, the IC50 is the concentration at which inhibition is half-maximal. Read a high IC50 as a need for much substance. By pKa is commonly meant the negative logarithm of the acid dissociation constant. Read a high pKa as a weaker acid or stronger base. A word on the half-life: it is the time in which the quantity being followed falls by half. Higher therefore signals slow loss. Molecule `COc1cnc(C[S+]([O-])c2nc3cc(OCC(F)(F)F)ccc3[nH]2)c(C)c1OC` (stereo unspecified) had a concentration for half-maximal inhibition (IC50) in series [1] of 2.51 µM. In addition, the “-Log IC50” value in series [2] stood at 4.3. In addition, the results for the pKa in series [3] and in series [7] were 3.72 and 8.61, respectively. The half-life in series [4] was 130 h; in [5], 3.3 h; in series [6], 0.167 h.

For the molecule `COc1ccnc(C[S+]([O-])c2nc3cc4c(cc3[nH]2)OC(F)(F)O4)c1` (stereo unspecified), in [1], the IC50 is 2.51 µM. Moreover, the -Log IC50 in series [2] is < 3.5. For the same molecule, the pKa in series [3] was 4.29; in series [7] it was 7.92. Further, the half-life was 1.4 h in [5] and 0.333 h in series [6]. Also, in series [8], the T1/2 result is “Insoluble to measure”.

Regarding `COc1cnc(C[S+]([O-])c2nc3cc(OC(F)F)ccc3[nH]2)c(C)c1OC` (stereo unspecified), the IC50 in [1] was 2.51 µM. Besides, the “-Log IC50” value in series [2] was determined as 4.6. Further, the pKa in series [3] stood at 3.73; in [7] it was 8.35. Moreover, the half-life in series [4] was 60 h; in series [5] it was 3.7 h; in series [6] it was 0.2 h.

`COc1cc2[nH]c([S+]([O-])Cc3nccc(OC)c3C)nc2cc1OC(F)F` (stereo unspecified) gave a half-maximal inhibitory concentration (IC50) in series [1] of 1.58 µM. Also, the “-Log IC50” value in [2] is reported as 5. For the same molecule, the pKa in [3] worked out at 4.96; in series [7], 8.31. Moreover, the half-life was 11 h in series [4], 0.2 h in [5] and 0.1 h in series [6].

Consider `COc1ccc2[nH]c([S+]([O-])Cc3ncc(C)c(OC)c3C)nc2c1` (stereo unspecified) [OMEPRAZOLE], for which, in [2], the “-Log IC50” value was determined as 4.5. Further, the pKa in series [3] turned out to be 4.13; in [7] it was 8.98. In addition, the half-life is 80 h in series [4], 1 h in [5] and 0.0667 h in series [6].

Regarding `COc1cc(C[S+]([O-])c2nc3cc(OC(F)(F)C(F)F)ccc3[nH]2)ncc1C` (stereo unspecified), the IC50 in [1] is 1.26 µM. For the same molecule, the “-Log IC50” value in series [2] was 5.5. Moreover, the figures for the pKa in series [3] and in series [7] were 4.95 and 8, respectively. In addition, the half-life in series [4] was 18 h; in series [5] it was 0.2 h; in series [6], 0.1 h.

In series [1], `COc1ccnc(C[S+]([O-])c2nc3cc(OC(F)(F)C(F)F)ccc3[nH]2)c1` (stereo unspecified) gave an IC50 of 1.26 µM. For the same molecule, the “-Log IC50” value in series [2] was 4.4. Besides, the pKa in [3] is 4.25; in [7], 7.91. The half-life in series [4] was 63 h; in series [5], 0.8 h; in series [6] it was 0.167 h.

Molecule `COc1ccnc(C[S+]([O-])c2nc3cc(OC(F)F)ccc3[nH]2)c1C` (stereo unspecified) gave an IC50 in series [1] of 0.631 µM. The “-Log IC50” value in series [2] is listed as 5.2. Besides, the half-life is 3 h in [4], 0.17 h in [5] and 0.0833 h in [6].

For `COc1ccnc(C[S+]([O-])c2nc3cc4c(cc3[nH]2)OC(F)(F)O4)c1C` (stereo unspecified), in series [1], the IC50 was 1 µM. The “-Log IC50” value in series [2] is 4.6. Besides, the pKa came out at 4.73 in series [3] and 7.93 in series [7]. Also, the figures for the half-life in series [5] and in series [6] were 0.5 h and 0.167 h, respectively. In addition, the T1/2 result in [8] is reported as “Insoluble to measure”.

Turning to `Cc1c(OCC(F)(F)F)ccnc1C[S+]([O-])c1nc2ccccc2[nH]1` (stereo unspecified) [LANSOPRAZOLE], the “-Log IC50” value in [2] came out at 4.4. Also, the pKa in series [3] is 4.01; in [7] it was 8.78. Also, the values for the half-life in series [4], in series [5] and in [6] were 40 h, 1.1 h and 0.0667 h, respectively.

With `COc1ccnc(C[S+]([O-])c2nc3cc(OC(F)F)ccc3[nH]2)c1OC` (stereo unspecified) [PANTOPRAZOLE], in series [2], the “-Log IC50” value is given as 3.7. Also, the pKa came to 3.92 in series [3] and 8.19 in series [7]. Also, the half-life was 130 h in series [4], 3 h in series [5] and 0.15 h in series [6].

In [1], `COc1cnc(C[S+]([O-])c2nc3cc(OC(F)(F)C(F)F)ccc3[nH]2)cc1OC` (stereo unspecified) showed an IC50 of 20 µM. Besides, the “-Log IC50” value in [2] is on record as < 3. For the same molecule, the half-life was 140 h in series [4], 2.9 h in series [5] and 0.317 h in [6].

With `COc1ccnc(C[S+]([O-])c2nc3cc(F)c(OC(F)F)cc3[nH]2)c1OC` (stereo unspecified), the IC50 in series [1] was 7.94 µM. Further, the “-Log IC50” value in [2] turned out to be 3.4. For the same molecule, the pKa is 3.76 in [3] and 7.76 in series [7]. In addition, the half-life in series [4] was 150 h; in [5] it was 8.3 h; in [6], 0.433 h.

In turn, `COc1c(C)cnc(C[S+]([O-])c2nc3cc(OC(F)F)ccc3[nH]2)c1C` (stereo unspecified) showed an IC50 in series [1] of 0.501 µM. The “-Log IC50” value in series [2] worked out at 4.4. Also, the pKa turned out to be 4.16 in series [3] and 8.23 in series [7]. In addition, the half-life in [4] was 15 h; in [5] it was 1.9 h; in series [6], 0.2 h.

`COc1ccnc(C[S+]([O-])c2nc3cc(OC(F)(F)C(F)F)ccc3[nH]2)c1OC` (stereo unspecified) had an IC50 in [1] of 5.01 µM. Besides, the “-Log IC50” value in series [2] worked out at 3.8. In addition, the pKa in series [3] came out at 3.86; in series [7], 8.08. The half-life in [4] is 160 h; in series [5] it was 3.6 h; in series [6], 0.3 h.

In turn, `COc1ccnc(C[S+]([O-])c2nc3cc(F)c(OC(F)F)cc3[nH]2)c1C` (stereo unspecified) had a 50% inhibitory concentration (IC50) in [1] of 3.16 µM. Moreover, the “-Log IC50” value in [2] was determined as 4.7. The half-life was 4 h in series [4], 0.5 h in series [5] and 0.133 h in series [6].

For `COc1ccnc(C[S+]([O-])c2nc3cc(OCC(F)(F)F)ccc3[nH]2)c1C` (stereo unspecified), in [1], the half-maximal inhibitory concentration (IC50) is 0.794 µM. Further, in [2], the “-Log IC50” value came out at 5.4. Besides, the pKa in series [3] stood at 4.97; in series [7], 8.51. Besides, the half-life was 5 h in [4], 0.15 h in series [5] and 0.0833 h in [6].

Turning to `COc1cnc(C[S+]([O-])c2nc3cc(OC(F)(F)C(F)F)ccc3[nH]2)c(C)c1OC` (stereo unspecified), the IC50 in series [1] was 7.94 µM. Moreover, in series [2], the “-Log IC50” value came to 4.2. Moreover, the half-life in [4] was 43 h; in series [5], 6.8 h; in series [6], 0.333 h.

On to `COc1cnc(C[S+]([O-])c2nc3cc4c(cc3[nH]2)OC(F)(F)O4)c(C)c1OC` (stereo unspecified), for which, in series [1], the concentration for half-maximal inhibition (IC50) was 15.8 µM. Besides, the “-Log IC50” value in series [2] is < 3. The T1/2 entry in series [9], in [10] and in series [8] was “Insoluble to measure” throughout.

`COc1cc2[nH]c([S+]([O-])Cc3nccc(OC)c3OC)nc2cc1OC(F)F` (stereo unspecified) gave an IC50 in series [1] of 3.98 µM. In [2], the “-Log IC50” value came out at 3.6. Besides, the half-life was 800 h in [4], 2.1 h in [5] and 0.25 h in series [6].

The molecule `COc1ccnc(C[S+]([O-])c2nc3cc(OC(F)F)ccc3[nH]2)c1` (stereo unspecified) gave a half-inhibitory concentration (IC50) in series [1] of 1.58 µM. For the same molecule, the “-Log IC50” value in series [2] is 4.3. For the same molecule, the results for the half-life in series [4], in series [5] and in [6] were 51 h, 0.8 h and 0.167 h, respectively.

In series [1], `COc1ccnc(C[S+]([O-])c2nc3cc(OCC(F)(F)F)ccc3[nH]2)c1OC` (stereo unspecified) showed an IC50 of 1 µM. Moreover, the “-Log IC50” value in [2] was 3.5. In addition, the pKa in series [3] was 3.9; in series [7], 8.52. The half-life in series [4] was > 200 h; in series [5] it was 7.6 h; in series [6] it was 0.183 h.

The molecule `COc1ccnc(C[S+]([O-])c2nc3cc4c(cc3[nH]2)OC(F)(F)O4)c1OC` (stereo unspecified) had a half-maximal inhibitory concentration (IC50) in [1] of 2.51 µM. The “-Log IC50” value in series [2] was determined as 3.6. The pKa was 3.84 in series [3] and 7.97 in series [7]. Also, the half-life in series [4] is > 200 h; in [5] it was 6 h; in [6], 0.633 h.

In [1], `COc1cnc(C[S+]([O-])c2nc3cc4c(cc3[nH]2)OC(F)(F)O4)cc1OC` (stereo unspecified) had an IC50 of 63.1 µM. In addition, the “-Log IC50” value in series [2] is recorded as < 3. Besides, the T1/2 entry in series [9], in series [10] and in [8] was “Insoluble to measure” throughout.

The molecule `COc1ccnc(C[S+]([O-])c2nc3cc(OC(F)(F)C(F)F)ccc3[nH]2)c1C` (stereo unspecified) had an IC50 in series [1] of 0.398 µM. In [2], the “-Log IC50” value came out at 5.5. In addition, the half-life was 0.3 h in series [5] and 0.0833 h in series [6]. Moreover, the T1/2 result in [8] is “Insoluble to measure”.

In turn, `COc1cnc(C[S+]([O-])c2nc3cc(OC(F)F)ccc3[nH]2)cc1OC` (stereo unspecified) had an IC50 in series [1] of 31.6 µM. In addition, the “-Log IC50” value in [2] was < 3.5. The values for the pKa in [3] and in [7] were 3.75 and 8.03, respectively. Moreover, the values for the half-life in series [4], in series [5] and in series [6] were > 200 h, 2.1 h and 0.283 h, respectively.
